Laboratory results as given in ChEMBL document CHEMBL2380254, “Optimization of tocotrienols as antiproliferative and antimigratory leads” (Eur J Med Chem, 2013).

Tests used:
Type in all cases: functional
SK-OV-3 = assay: Growth inhibition of human SKOV3 cells after 48 hrs by sulforhodamine B assay; details: SK-OV-3, 48 h
Outline: (§1)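 NCI-60 five-dose screen. Cells were grown in RPMI 1640 with 5% FBS and 2 mM L-glutamine, plated at 5000–40,000 cells/well and incubated 24 h before dosing, with T0 plates TCA-fixed. DMSO stocks were diluted to doses of […] and exposed 48 h at 37 °C, 5% CO2. Cells were fixed with cold TCA (final 10%, 60 min, 4 °C), stained with 0.4% SRB in 1% acetic acid for 10 min, solubilized in 10 mM trizma base and read at 515 nm. GI50 is where 100×(T−T0)/(C−T0)=50.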

SF-295 = assay: Growth inhibition of human SF295 cells after 48 hrs by sulforhodamine B assay; details: SF-295, 48 h
Outline: (§2)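 NCI-60 panel cells grown in RPMI 1640 with 5% FBS and 2 mM L-glutamine, seeded at 5000–40,000 cells/well and preincubated 24 h. Five 10-fold dilutions (0.001–100 µM) from DMSO stocks were added for 48 h at 37 °C. Adherent cells were fixed with cold TCA (10% final) for 60 min at 4 °C, stained with 0.4% SRB, and read at 515 nm. GI50 was set where 100×(T−T0)/(C−T0)=50.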

NCI-H460 = assay: Growth inhibition of human NCI-H460 cells after 48 hrs by sulforhodamine B assay; details: NCI-H460, 48 h; outline: as §2
U-251 [1] = assay: Growth inhibition of human U251 cells after 48 hrs by sulforhodamine B assay; details: U-251, 48 h; outline: as §1
UO-31 = assay: Growth inhibition of human UO31 cells assessed as cell growth at 10 uM after 48 hrs by sulforhodamine B assay; details: UO-31, 48 h, read-out: Activity
Outline: (§3)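 Single-dose NCI-60 test at 10 µM. Cells were grown in RPMI 1640 with 5% FBS and 2 mM L-glutamine, preincubated 24 h, with T0 plates TCA-fixed. Exposure was 48 h at 37 °C, 5% CO2. Cells were fixed with cold TCA (final 10%, 4 °C, 60 min), stained with SRB and read at 515 nm. Percent growth was taken relative to T0 and untreated control; negative values denote cell kill.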

HL-60(TB) = assay: Growth inhibition of human HL-60(TB) cells assessed as cell growth at 10 uM after 48 hrs by sulforhodamine B assay; details: HL-60, 48 h, read-out: Activity
Outline: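 NCI-60 single-dose screen run at 10 µM on HL-60(TB) suspension cells in RPMI 1640 with 5% FBS and 2 mM L-glutamine. Cells were preincubated for 24 h, with a time-zero plate fixed then. Exposure lasted 48 h at 37 °C. Settled cells were fixed with TCA (16% final), stained with SRB and read at 515 nm. Percent growth is relative to control and T0.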

OVCAR-3 [2] = assay: Growth inhibition of human OVCAR3 cells assessed as cell growth at 10 uM after 48 hrs by sulforhodamine B assay; details: OVCAR-3, 48 h, read-out: Activity
Outline: (§4)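 Single-dose NCI-60 screen: adherent cells in RPMI 1640 with 5% FBS were exposed to 10 µM for 48 h at 37 °C after a 24 h preincubation. They were fixed in situ with cold TCA (10% final), stained with 0.4% SRB in 1% acetic acid, solubilized in 10 mM Tris base, and read at 515 nm. Percent growth was taken relative to time-zero and control plates.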

TK-10 = assay: Growth inhibition of human TK10 cells assessed as cell growth at 10 uM after 48 hrs by sulforhodamine B assay; details: TK-10, 48 h, read-out: Activity; outline: as §3
OVCAR-5 = assay: Growth inhibition of human OVCAR5 cells after 48 hrs by sulforhodamine B assay; details: OVCAR-5, 48 h; outline: as §2
OVCAR-4 = assay: Growth inhibition of human OVCAR4 cells assessed as cell growth at 10 uM after 48 hrs by sulforhodamine B assay; details: OVCAR-4, 48 h, read-out: Activity; outline: as §4
ACHN [3] = assay: Growth inhibition of human ACHN cells after 48 hrs by sulforhodamine B assay
Outline: (§5)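 NCI-60 screen: cells in RPMI 1640 with 5% FBS and 2 mM glutamine, 5000–40,000 cells/well, preincubated 24 h. Five concentrations (10-fold dilutions; 100 to 0.001 µM) applied for 48 h at 37 °C. TCA fixation, SRB stain, absorbance at 515 nm. Time-zero plates included; GI50 where 100×(T−T0)/(C−T0)=50.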

MDA-MB-435 = assay: Growth inhibition of human MDA-MB-435 cells assessed as cell growth at 10 uM after 48 hrs by sulforhodamine B assay; details: MDA-MB-435, 48 h, read-out: Activity; outline: as §4
A498 = assay: Growth inhibition of human A498 cells assessed as cell growth at 10 uM after 48 hrs by sulforhodamine B assay; details: A498, 48 h, read-out: Activity
Outline: (§6)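 NCI-60 single-dose screen at 10 µM: cells in RPMI 1640 with 5% FBS, preincubated 24 h, then exposed 48 h at 37 °C. TCA fixation (16% final for suspension cells), SRB staining, absorbance 515 nm. Percent growth relative to time-zero and untreated control plates; negative values indicate cell kill.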

[4] = Growth inhibition of human EKVX cells after 48 hrs by sulforhodamine B assay; outline: as §5
HOP-92 = assay: Growth inhibition of human HOP92 cells after 48 hrs by sulforhodamine B assay; details: HOP-92, 48 h; outline: as §5
IGROV-1 = assay: Growth inhibition of human IGROV1 cells after 48 hrs by sulforhodamine B assay; details: IGROV-1, 48 h; outline: as §5
COLO 205 = assay: Growth inhibition of human COLO205 cells after 48 hrs by sulforhodamine B assay; details: COLO 205, 48 h; outline: as §5
[5] = Growth inhibition of human Hs 578T cells assessed as cell growth at 10 uM after 48 hrs by sulforhodamine B assay; details: read-out: Activity; outline: as §6
U-251 [6] = assay: Growth inhibition of human U251 cells assessed as cell growth at 10 uM after 48 hrs by sulforhodamine B assay; details: U-251, 48 h, read-out: Activity; outline: as §3
CCRF-CEM = assay: Growth inhibition of human CCRF-CEM cells assessed as cell growth at 10 uM after 48 hrs by sulforhodamine B assay; details: read-out: Activity; outline: as §6
ACHN [7] = assay: Growth inhibition of human ACHN cells assessed as cell growth at 10 uM after 48 hrs by sulforhodamine B assay; details: read-out: Activity; outline: as §6
SK-MEL-5 = assay: Growth inhibition of human SK-MEL-5 cells assessed as cell growth at 10 uM after 48 hrs by sulforhodamine B assay; details: SK-MEL-5, 48 h, read-out: Activity; outline: as §4
OVCAR-3 [8] = assay: Growth inhibition of human OVCAR3 cells after 48 hrs by sulforhodamine B assay; details: OVCAR-3, 48 h; outline: as §2
BT-549 = assay: Growth inhibition of human BT549 cells assessed as cell growth at 10 uM after 48 hrs by sulforhodamine B assay; details: BT-549, 48 h, read-out: Activity; outline: as §6
K562 = assay: Growth inhibition of human K562 cells assessed as cell growth at 10 uM after 48 hrs by sulforhodamine B assay; details: K562, 48 h, read-out: Activity; outline: as §6

SMILES | GI50 (SK-OV-3) [nM] | GI50 (SF-295) [nM] | GI50 (NCI-H460) [nM] | GI50 (U-251 [1]) [nM] | growth at 10 µM (UO-31) [%] | growth at 10 µM (HL-60(TB)) [%] | growth at 10 µM (OVCAR-3 [2]) [%] | growth at 10 µM (TK-10) [%] | GI50 (OVCAR-5) [nM] | growth at 10 µM (OVCAR-4) [%] | GI50 (ACHN [3]) [nM] | growth at 10 µM (MDA-MB-435) [%] | growth at 10 µM (A498) [%] | GI50 [4] [nM] | GI50 (HOP-92) [nM] | growth at 10 µM [5] [%] | growth at 10 µM (U-251 [6]) [%] | growth at 10 µM (CCRF-CEM) [%] | growth at 10 µM (ACHN [7]) [%] | growth at 10 µM (SK-MEL-5) [%] | further results
CC(C)=CCC/C(C)=C/CC/C(C)=C/CC[C@]1(C)CCc2c3c(cc(C)c2O1)OCN(CCCCCCCCO)C3 | 2240 | 1020 | 710 | 544 | -91.5 | -57.3 | -85.4 | 51.2 | 2730 | -98.9 | 2160 | -76.2 | 117 | 2980 | 1840 | 12 | -95.8 | -29.7 | -97.6 | 19.1 | GI50 (IGROV-1): 1340 nM; GI50 (COLO 205): 886 nM; GI50 (OVCAR-3 [8]): 811 nM
CC(C)=CCC/C(C)=C/CC/C(C)=C/CC[C@]1(C)CCc2c3c(c(C)c(C)c2O1)OCN(CCCCCCO)C3 | 2570 | 2970 | 3150 | 2730 | 42.7 | 65.9 | – | 97.9 | 2760 | 3.51 | 2750 | 22.1 | 111 | 2660 | 1890 | 90.4 | -75.2 | 5.83 | 68.6 | 95.2 | GI50 (IGROV-1): 2690 nM; GI50 (COLO 205): 2830 nM; growth at 10 µM (BT-549): 119%; GI50 (OVCAR-3 [8]): 2820 nM
CC(C)=CCC/C(C)=C/CC/C(C)=C/CC[C@]1(C)CCc2c3c(c(C)c(C)c2O1)OCN(CCCCCCCCO)C3 | 2630 | 3160 | 3250 | 2610 | 27.9 | 31 | 31.7 | 93.5 | 2830 | 57.9 | 2620 | -21.4 | 117 | 3040 | 2170 | 81.7 | 34 | 10.4 | 79.6 | 83.7 | GI50 (IGROV-1): 2880 nM; GI50 (COLO 205): 2780 nM; growth at 10 µM (BT-549): 109%; GI50 (OVCAR-3 [8]): 2790 nM
CC(C)=CCC/C(C)=C/CC/C(C)=C/CC[C@]1(C)CCc2c3c(c(C)c(C)c2O1)OCN(CCCCO)C3 | 5410 | 2080 | 1940 | 1550 | 50.7 | 72.2 | 79.9 | 101 | > 10000 | 77.5 | > 10000 | 53.9 | 116 | > 10000 | 2900 | 91.6 | 14.8 | 39.9 | 78.8 | 91 | GI50 (IGROV-1): 6530 nM; GI50 (COLO 205): 2090 nM; growth at 10 µM (BT-549): 104%; GI50 (OVCAR-3 [8]): 3850 nM
COc1ccc(CCN2COc3c(C)c(C)c4c(c3C2)CC[C@@](C)(CC/C=C(\C)CC/C=C(\C)CCC=C(C)C)O4)cc1OC | – | – | – | – | 76.2 | 79.4 | 105 | 105 | – | 98.4 | – | 90.7 | 108 | – | – | 198 | 88.4 | 78 | 95.8 | 107 | growth at 10 µM (K562): 78.3%; growth at 10 µM (BT-549): 115%
